{
  "source": "ChEMBL document CHEMBL1129065",
  "about": "“Longimicins A-D: novel bioactive acetogenins from Asimina longifolia (annonaceae) and structure-activity relationships of asimicin type of annonaceous acetogenins” (1996)",
  "format_in_all_cases": "functional",
  "key": {"Artemia": {"test_system": "Artemia", "test": "Lethal concentration required against bioactivity using brine shrimp lethality test"}, "MCF7": {"test_system": "MCF7", "test": "Cytotoxicity concentration against human breast carcinoma MCF-7 cell line", "settings": "read-out: ED50 (the source's name)", "how_it_was_run": "(§1)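 7-day MTT cytotoxicity assay in human tumor cells, run at the Purdue Cancer Center cell culture lab under standard protocols. Samples serially diluted and each concentration tested in duplicate. ED50 calculated from the averaged values per concentration. Adriamycin included as positive control in every experiment.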"}, "A549": {"test_system": "A549", "test": "Cytotoxicity concentration against human lung carcinoma A-549 cell line", "settings": "read-out: ED50 (the source's name)", "how_it_was_run": "as §1"}, "Culicidae": {"test_system": "Culicidae", "test": "Lethal concentration required against bioactivity using yellow fever mosquito larvae assay"}, "A498": {"test_system": "A498", "test": "Cytotoxicity concentration against human kidney carcinoma A-498 cell line", "settings": "read-out: ED50 (the source's name)", "how_it_was_run": "as §1"}, "PC-3": {"test_system": "PC-3", "test": "Cytotoxicity concentration against human prostate […] PC-3 cell line", "settings": "read-out: ED50 (the source's name)", "how_it_was_run": "as §1"}, "MIA PaCa-2": {"test_system": "MIA PaCa-2", "test": "Cytotoxicity concentration against human pancreatic carcinoma PaCa-2 cell line", "settings": "read-out: ED50 (the source's name)", "how_it_was_run": "as §1"}, "HT-29": {"test_system": "HT-29", "test": "Cytotoxicity concentration against human colon […] HT-29 cell line", "settings": "read-out: ED50 (the source's name)", "how_it_was_run": "as §1"}},
  "data": [
    {"smiles": "CCCCCCC[C@H]1CC[C@H](CCCC[C@@H](O)[C@H]2CC[C@H](CCC[C@H](O)[C@@H](O)CCCCCCCC3=C[C@H](C)OC3=O)O2)O1", "note": "[ASIMIN]", "values": [
      {"measurement": "LC50", "setting": "Artemia", "result": 0.0046, "unit": "µg/mL"}
    ]},
    {"smiles": "CCCCCCCCCCCCCC[C@@H](O)[C@H]1CC[C@H]([C@H]2CC[C@H]([C@H](O)CCCCCC[C@@H](O)CC3=C[C@H](C)OC3=O)O2)O1", "values": [
      {"measurement": "LC50", "setting": "Artemia", "result": 18.7, "unit": "µg/mL"},
      {"measurement": "EC50", "setting": "MCF7", "result": 0.889, "unit": "µg/mL"},
      {"measurement": "EC50", "setting": "A549", "result": 0.295, "unit": "µg/mL"},
      {"measurement": "LC50", "setting": "Culicidae", "result": 141, "unit": "µg/mL"},
      {"measurement": "EC50", "setting": "A498", "result": 0.544, "unit": "µg/mL"},
      {"measurement": "EC50", "setting": "PC-3", "result": 0.0701, "unit": "µg/mL"},
      {"measurement": "EC50", "setting": "MIA PaCa-2", "result": 0.0173, "unit": "µg/mL"},
      {"measurement": "EC50", "setting": "HT-29", "result": 0.525, "unit": "µg/mL"}
    ]},
    {"smiles": "CCCCCCCCCCC(O)C1CCC(C2CCC(C(O)CCCCCCCC[C@H](O)CC3=C[C@@H](C)OC3=O)O2)O1", "note": "(stereo partly specified) [ASIMICIN]", "values": [
      {"measurement": "LC50", "setting": "Artemia", "result": 0.026, "unit": "µg/mL"},
      {"measurement": "EC50", "setting": "MCF7", "result": 0.852, "unit": "µg/mL"},
      {"measurement": "EC50", "setting": "A549", "result": 0.00843, "unit": "µg/mL"},
      {"measurement": "LC50", "setting": "Culicidae", "result": 3.04, "unit": "µg/mL"}
    ]},
    {"smiles": "CCCCCCCCCCCC[C@@H](O)[C@H]1CC[C@H]([C@H]2CC[C@H]([C@H](O)CC[C@H](O)CCCCCCCC3=C[C@H](C)OC3=O)O2)O1", "values": [
      {"measurement": "LC50", "setting": "Artemia", "result": 4.58, "unit": "µg/mL"},
      {"measurement": "EC50", "setting": "MCF7", "result": 0.215, "unit": "µg/mL"},
      {"measurement": "EC50", "setting": "A549", "result": 0.000493, "unit": "µg/mL"},
      {"measurement": "LC50", "setting": "Culicidae", "result": 8.29, "unit": "µg/mL"},
      {"measurement": "EC50", "setting": "A498", "result": 0.0353, "unit": "µg/mL"},
      {"measurement": "EC50", "setting": "PC-3", "result": 0.000242, "unit": "µg/mL"},
      {"measurement": "EC50", "setting": "HT-29", "result": 0.0116, "unit": "µg/mL"}
    ]},
    {"smiles": "COc1cccc2c1C(=O)c1c(O)c3c(c(O)c1C2=O)C[C@@](O)(C(=O)CO)C[C@@H]3O[C@H]1C[C@H](N)[C@H](O)[C@H](C)O1", "note": "[DOXORUBICIN]", "values": [
      {"measurement": "LC50", "setting": "Artemia", "result": 0.26, "unit": "µg/mL"},
      {"measurement": "EC50", "setting": "MCF7", "result": 0.194, "unit": "µg/mL"},
      {"measurement": "EC50", "setting": "A549", "result": 0.0262, "unit": "µg/mL"},
      {"measurement": "EC50", "setting": "A498", "result": 0.0663, "unit": "µg/mL"},
      {"measurement": "EC50", "setting": "PC-3", "result": 0.287, "unit": "µg/mL"},
      {"measurement": "EC50", "setting": "MIA PaCa-2", "result": 0.034, "unit": "µg/mL"},
      {"measurement": "EC50", "setting": "HT-29", "result": 0.0494, "unit": "µg/mL"}
    ]},
    {"smiles": "CCCCCCCCCCCC[C@@H](O)[C@H]1CC[C@H]([C@H]2CC[C@H]([C@H](O)CCCCCC[C@@H](O)CC3=C[C@H](C)OC3=O)O2)O1", "values": [
      {"measurement": "LC50", "setting": "Artemia", "result": 7.34, "unit": "µg/mL"},
      {"measurement": "EC50", "setting": "MCF7", "result": 0.0154, "unit": "µg/mL"},
      {"measurement": "EC50", "setting": "A549", "result": 0.143, "unit": "µg/mL"},
      {"measurement": "LC50", "setting": "Culicidae", "result": 30.4, "unit": "µg/mL"},
      {"measurement": "EC50", "setting": "A498", "result": 0.064, "unit": "µg/mL"},
      {"measurement": "EC50", "setting": "PC-3", "result": 2.2, "unit": "µg/mL"},
      {"measurement": "EC50", "setting": "MIA PaCa-2", "result": 0.0792, "unit": "µg/mL"},
      {"measurement": "EC50", "setting": "HT-29", "result": 0.00332, "unit": "µg/mL"}
    ]},
    {"smiles": "CCCCCCCCCC[C@@H](O)[C@H]1CC[C@H]([C@H]2CC[C@H]([C@H](O)CCCCCCCC[C@@H](O)CC3=C[C@H](C)OC3=O)O2)O1", "note": "[PARVIFLORIN]", "values": [
      {"measurement": "LC50", "setting": "Artemia", "result": 0.088, "unit": "µg/mL"},
      {"measurement": "EC50", "setting": "MCF7", "result": 1.72, "unit": "µg/mL"},
      {"measurement": "EC50", "setting": "HT-29", "result": 0.549, "unit": "µg/mL"}
    ]},
    {"smiles": "CCCCCCCCCCCCCC[C@@H](O)[C@H]1CC[C@H]([C@H]2CC[C@H]([C@H](O)CCCC[C@@H](O)CC3=C[C@H](C)OC3=O)O2)O1", "values": [
      {"measurement": "LC50", "setting": "Artemia", "result": 9.42, "unit": "µg/mL"},
      {"measurement": "EC50", "setting": "MCF7", "result": 0.088, "unit": "µg/mL"},
      {"measurement": "EC50", "setting": "A549", "result": 0.455, "unit": "µg/mL"},
      {"measurement": "LC50", "setting": "Culicidae", "result": 75.7, "unit": "µg/mL"},
      {"measurement": "EC50", "setting": "A498", "result": 0.127, "unit": "µg/mL"},
      {"measurement": "EC50", "setting": "PC-3", "result": 2.96, "unit": "µg/mL"},
      {"measurement": "EC50", "setting": "MIA PaCa-2", "result": 1.09, "unit": "µg/mL"},
      {"measurement": "EC50", "setting": "HT-29", "result": 1, "unit": "µg/mL"}
    ]}
  ]
}
